Screening data: PubChem BioAssay, NMMLSC
RGS8-Gao reg: human RGS8-Galphao interaction regulation | P09471 | response (percent of control binding), % at 10 µM | AID 1423 | 220,000 tested, 0.34% active | multiplexed bead flow cytometry, RGS8-Galphao binding; actives lie on both sides; in the data active = response below about 60% or above about 140%; inactive = in between;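 note: Galphao activated as the GDP aluminium fluoride complex binding bead-coupled RGS8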
RGS4-Gao reg: human RGS4-Galphao interaction regulation. P09471. Multiplexed bead flow cytometry, RGS4-Galphao binding; actives lie on both sides. binding response (% of control), % at 10 µM. 220,000 tested, 0.33% active; in the data active = binding response below about 49% or above about 150%; inactive = in between;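 note: fluorescent Galphao activated with aluminum fluoride binding bead-coupled RGS4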
ABCG2 inh: inhibitors of human ABCG2 transporter, ABCB1 counter-screen. IgMXP3 cells, JC-1 efflux, flow cytometry. inhibition, % at 6.6 µM. 190,000 tested, 0.1% active. AID 1325;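 active = inhibition above 80%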;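 note: 0% = DMSO and 100% = nicardipine control wells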
Target sequence (Q9UNQ0 whole entry, looked up): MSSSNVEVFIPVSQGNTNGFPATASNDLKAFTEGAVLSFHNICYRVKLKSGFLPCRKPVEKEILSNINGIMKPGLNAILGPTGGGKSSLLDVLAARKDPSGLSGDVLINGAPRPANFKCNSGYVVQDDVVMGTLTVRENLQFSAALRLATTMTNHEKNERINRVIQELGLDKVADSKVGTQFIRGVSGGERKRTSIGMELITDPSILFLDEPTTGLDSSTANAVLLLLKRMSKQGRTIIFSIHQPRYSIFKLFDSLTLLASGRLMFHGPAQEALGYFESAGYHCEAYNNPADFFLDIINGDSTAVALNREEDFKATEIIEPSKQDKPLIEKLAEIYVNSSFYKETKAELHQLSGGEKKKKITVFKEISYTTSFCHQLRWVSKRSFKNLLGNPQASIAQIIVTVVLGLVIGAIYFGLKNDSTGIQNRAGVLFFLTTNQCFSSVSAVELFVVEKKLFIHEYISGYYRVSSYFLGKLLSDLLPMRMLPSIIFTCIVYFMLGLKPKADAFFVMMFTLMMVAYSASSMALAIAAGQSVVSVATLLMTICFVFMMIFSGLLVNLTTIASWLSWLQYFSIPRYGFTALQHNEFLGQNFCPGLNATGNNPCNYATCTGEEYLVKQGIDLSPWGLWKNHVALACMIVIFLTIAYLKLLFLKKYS
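Incubation: cells with compound and JC-1, 10 min at 25 °C, rotating, no wash / Test system: IgMXP3 (ABCG2) plus far-red-tagged CCRF-Adr (ABCB1) cells / Compound dosing: one concentration, 6.6 µM final / Also added: JC-1 fluorescent substrate / Evaluation: efflux inhibition in percent versus controls / Detection: flow cytometry, 530 nm JC-1 signal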
RGS16-Gao HTS: RGS16-Galphao interaction regulator (human); O15492+P09471; binding response (% of control), % at 10 µM; AID 1441; bead-based flow cytometry RGS16-Galphao binding, fluorescence; actives lie on both sides; 220,000 tested, 0.38% active;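 note: Galphao activated by GDP with aluminum fluoride before binding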
ABCB1 block: inhibitors of human ABCB1 transporter, ABCG2 counter-screen. P08183. CCRF-Adr cells, JC-1 efflux, flow cytometry. inhibition, % at 6.6 µM. 190,000 tested, 0.067% active; in the data active = inhibition above about 40%;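 note: 0% = vehicle and 100% = reference inhibitor; higher value means more JC-1 retained so stronger ABCB1 efflux block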
RGS7-Gao: modulates binding of RGS7 to human Galphao. P09471. Multiplexed bead flow cytometry; actives lie on both sides. binding response (% of control), % at 10 µM. 220,000 tested, 0.35% active. AID 1439; in the data active = binding response below about 49% or above about 150%; inconclusive = no clear call, values can overlap the other calls; inactive = in between;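 note: fluorescent Galphao held in activated GDP-AlF4 state binding bead-coupled RGS7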
RGS-Gao: modulates binding between human RGS4 and Galphao. shares compounds with RGS16-Gao HTS. multiplexed bead flow cytometry, RGS–Galpha-o binding. RGS4–Galpha-o binding response, % at 10 µM. 1,600 tested, 99% active. AID 1504;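 note: fluorescently labeled Galpha-o bound to GDP with aluminium fluoride binding biotinylated RGS beads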
Biotin-avidin: counter-screen: compounds disrupting biotin binding to avidin beads | shares compounds with RGS16-Gao HTS | streptavidin beads, fluorescein-biotin binding, flow cytometry | inhibition, % at 10 µM | 1,700 tested, under 10 active;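 active = inhibition above 50%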;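 note: median green fluorescence of gated singlet beads compared with DMSO control wells; 0% = DMSO wells and 100% = complete loss of bead fluorescence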
RGS8-Gao confirm: RGS8-Galphao interaction regulation, single point confirmation; shares compounds with RGS16-Gao HTS; bead-based flow cytometry RGS8-Galphao binding, fluorescence; actives lie on both sides; binding response (% of control), % at 10 µM; 1,700 tested, 3% active; in the data active = binding response below about 72% or above about 130%; inactive = in between;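 note: Galphao activated as GDP AlF4 complex before binding bead RGS8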
RGS7-Gao single: RGS7-Galphao interaction regulation, single point confirmation; shares compounds with RGS16-Gao HTS; bead-based flow cytometry RGS7-Galphao binding; actives lie on both sides; response (percent of control binding), % at 10 µM; 1,700 tested, 7.8% active; AID 1837; in the data active = response below about 75% or above about 130%; inactive = in between;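 note: fluorescent Galphao activated with GDP and aluminum fluoride binding bead-coupled RGS7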
RGS16-Gao conf: RGS16-Galphao interaction regulation, single point confirmation | shares compounds with RGS16-Gao HTS | bead-based flow cytometry, RGS16-Galphao binding; actives lie on both sides | response (% of control binding), % at 10 µM | AID 1838 | 1,700 tested, 4% active; in the data active = response below about 74% or above about 130%; inactive = in between;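 note: Galphao activated as the GDP aluminium fluoride complex binding bead-coupled RGS16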
RGS4-Gao confirm: RGS4-Galphao interaction regulation, single point confirmation | binding response (% of control), % at 10 µM | RGS4-Galphao binding, multiplexed bead flow cytometry; actives lie on both sides | 1,700 tested, 4% active | shares compounds with RGS16-Gao HTS; in the data active = binding response below about 74% or above about 130%; inactive = in between
RGS19-Gao conf: confirmation of regulators of human RGS19-Galphao interaction. shares compounds with RGS16-Gao HTS. bead-based flow cytometry RGS19-Galphao binding; actives lie on both sides. response (percent of control binding), % at 10 µM. 1,700 tested, 5% active; in the data active = response below about 50% or above about 160%; inactive = in between;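 note: 100% = no compound control and 0% = blank background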
* marks the source's active call; other numbers are inactive results; ? = inconclusive; nt = not tested or not shown; [ ] = remark or other dose. Compounds with a hit are over-represented: about 0.9% of the library has one in this group of screens. Unless noted, the rule behind the calls is not given here.

SMILES	RGS8-Gao reg	RGS4-Gao reg	ABCG2 inh	RGS16-Gao HTS	ABCB1 block	RGS7-Gao	Biotin-avidin	RGS8-Gao confirm	RGS7-Gao single	RGS16-Gao conf	RGS4-Gao confirm	RGS19-Gao conf	others
O=Cc1ccccc1OCCOc1ccc([N+](=O)[O-])cc1	99.6	98.5	21.5	100.1	1.1	99.1	nt	nt	nt	nt	nt	nt
O=C(COC(=O)CC(c1ccccc1)c1ccccc1)NCc1ccc(Cl)cc1	103.5	104.1	1.1	98.7	1.0	105.6	nt	nt	nt	nt	nt	nt
C/C(=C\C=C\c1ccccc1)C(=O)c1c(C)cc(C)[nH]c1=O	97.5	94.4	8.1	97.0	0.7	85.7	nt	nt	nt	nt	nt	nt
CCOC(=O)Cc1csc(NC(=O)c2csc3c2CCCC3)n1	14.3*	28.9*	34.7	3.8	0.6	19.3*	-1.6	92.8	91.2	88.5	91.8	88.0
CC(C)CC(c1nnnn1Cc1ccc(F)cc1)N1CCC(C(N)=O)CC1 (configuration not stated)	104.5	101.2	0.5	108.3	0.4	100.9	nt	nt	nt	nt	nt	nt
O=[N+]([O-])c1ccc(Nc2nc(NC3CCCCC3)nc(N3CCCC3)n2)cc1	104.4	169.6*[activator]	3.9	156.9	0.4	159.6*[activator]	-0.4	91.8	98.0	88.7	95.5	84.6
CC(C)OC(=O)c1cccc(-c2ccc(C=O)o2)c1	103.1	102.0	22.4	110.6	0.0	97.8	nt	nt	nt	nt	nt	nt
O=C(/C=C/c1ccccc1Cl)NCc1cccs1	104.0	99.7	6.0	110.5	0.1	98.7	nt	nt	nt	nt	nt	nt
Oc1ccc(Nc2nc3ccccc3nc2Nc2ccc(O)cc2)cc1	109.7	165.0*[activator]	-2.3	169.7	-0.3	161.0*[activator]	0.2	95.4	83.8	90.2	87.2	80.9
O=C(NCc1ccc2c(c1)OCO2)c1ccc2c(c1)OCO2	99.6	104.7	nt	105.2	nt	?	nt	nt	nt	nt	nt	nt
CCC(=O)Nc1ccc(NC(=O)c2ccco2)cc1	101.4	97.1	36.7	102.0	0.9	97.0	nt	nt	nt	nt	nt	nt
CC(C)c1onc(C(=O)N2CCCCC2C)c1[N+](=O)[O-] (configuration not stated)	30.3*	27.7*	0.3	-44.8	0.0	23.3*	-1.1	104.3	101.6	107.2	101.0	103.0
O=C(Cn1cncn1)N/N=C/c1cccnc1	100.8	98.3	nt	100.5	nt	?	nt	nt	nt	nt	nt	nt
CC1=NN(C(C#N)c2ccc(F)cc2)C(C)(C)C1 (configuration not stated)	57.9*	49.8*	0.7	45.1	0.3	43.6*	-0.1	104.2	110.8	106.7	109.2	102.7
O=C(CSc1ccc(-c2cccs2)nn1)c1cccs1	101.3	98.0	4.1	100.6	0.8	100.8	nt	nt	nt	nt	nt	nt
O=C(NCC1CCCO1)c1cc(S(=O)(=O)Nc2ccc(Br)cc2)ccc1Cl (configuration not stated)	101.1	101.1	-0.3	105.2	0.0	96.2	nt	nt	nt	nt	nt	nt
CCCCN(CCCC)S(=O)(=O)c1ccc(NC(=O)c2ccc([N+](=O)[O-])cc2Cl)cc1	134.2	113.4	nt	304.1*[activator]	nt	116.0	-2.1	105.3	101.4	101.2	100.0	100.4	RGS-Gao=113.4*
COc1ccc(NC(=O)C2CCCN2C(=O)Oc2ccccc2)cc1 (configuration not stated)	99.8	95.5	0.7	104.0	0.4	100.8	nt	nt	nt	nt	nt	nt
Cc1ccc(C(=O)NC(NCc2ccco2)C(Cl)(Cl)Cl)cc1 (configuration not stated)	91.5	103.7	2.9	63.0	0.1	100.0	nt	nt	nt	nt	nt	nt
O=c1/c(=C/c2ccco2)sc2n1CN(c1ccccc1)CN=2	99.5	91.1	1.6	93.9	0.1	93.8	nt	nt	nt	nt	nt	nt
CCOC(CNC(=O)c1cccn2c(=O)c3cc(Cl)ccc3nc12)OCC	70.9	51.8	4.1	54.3	2.3	48.1*	-0.5	100.8	98.8	101.5	98.3	106.5	RGS-Gao=51.8*
CC1(C)Cc2c(sc3c2c(=O)n(-c2cccc(Cl)c2)c(=O)n3CC(N)=O)CO1	99.8	98.6	nt	101.0	nt	?	nt	nt	nt	nt	nt	nt
Cc1cc(C)cc(Nc2cnn(C34CC5CC(CC(CC(=O)O)(C5)C3)C4)c(=O)c2Cl)c1	nt	90.9	1.5	nt	0.5	nt	1.5	102.8	104.9	101.8	101.9	100.1
COC(=O)Cc1cc(OC)c(OC)cc1S(=O)(=O)N(C)C	101.1	100.1	3.0	98.8	0.6	100.2	nt	nt	nt	nt	nt	nt
CC1(c2ccc(Cl)cc2)NC(=O)CS1 (configuration not stated)	102.5	100.6	0.9	108.2	0.1	100.2	nt	nt	nt	nt	nt	nt
SMILES	RGS8-Gao reg	RGS4-Gao reg	ABCG2 inh	RGS16-Gao HTS	ABCB1 block	RGS7-Gao	Biotin-avidin	RGS8-Gao confirm	RGS7-Gao single	RGS16-Gao conf	RGS4-Gao confirm	RGS19-Gao conf	others
COc1ccc(C)cc1-n1nnnc1SCC1CCCO1 (configuration not stated)	16.0*	25.9*	3.5	16.5*	-0.4	20.6*	-1.6	108.0	108.4	108.5	106.3	117.5
NS(=O)(=O)c1ccc(-c2ccc(/C=C3\C(=O)Nc4cc(Cl)ccc43)o2)cc1	100.1	91.3	-5.6	95.3	-1.5	90.7	nt	nt	nt	nt	nt	nt
Cc1ccc(NC(=S)N2CCN(C)CC2)c(C)c1	115.4	106.7	8.4	186.1*[activator]	0.4	105.4	1.3	102.0	104.8	102.5	103.5	120.5	RGS-Gao=106.7*
CN1CCN(C2=C(Cl)C(=O)N(C3CCCCC3)C2=O)CC1	102.9	104.8	6.0	102.7	0.2	102.7	nt	nt	nt	nt	nt	nt
COc1ccc2c(c1)Cc1sc(NC(=O)c3ccco3)nc1-2	57.5*	52.5	0.3	41.6	0.1	46.0*	-0.1	99.8	101.1	100.8	101.2	94.7	RGS-Gao=52.5*
Cc1cc(C)c(-c2cc(NC(=O)CSc3n[nH]c(N)n3)n(-c3ccccc3)n2)cc1C	6.7*	-44.3*	-0.2	-38.3*	-0.2	-15.8*	-0.2	100.1	106.0	102.2	103.0	105.9
